According to ChEMBL document CHEMBL4118251 (J Med Chem, 2018):

How the values were obtained:
[1] = molecular target: T1, Gastric inhibitory polypeptide receptor (Homo sapiens, UniProt P48546); assay: Agonist activity at human GIP receptor expressed in HEK293 cells assessed as cAMP accumulation after 30 mins by HTRF assay; assay type: functional, cell-based
T1 sequence (P48546 whole entry): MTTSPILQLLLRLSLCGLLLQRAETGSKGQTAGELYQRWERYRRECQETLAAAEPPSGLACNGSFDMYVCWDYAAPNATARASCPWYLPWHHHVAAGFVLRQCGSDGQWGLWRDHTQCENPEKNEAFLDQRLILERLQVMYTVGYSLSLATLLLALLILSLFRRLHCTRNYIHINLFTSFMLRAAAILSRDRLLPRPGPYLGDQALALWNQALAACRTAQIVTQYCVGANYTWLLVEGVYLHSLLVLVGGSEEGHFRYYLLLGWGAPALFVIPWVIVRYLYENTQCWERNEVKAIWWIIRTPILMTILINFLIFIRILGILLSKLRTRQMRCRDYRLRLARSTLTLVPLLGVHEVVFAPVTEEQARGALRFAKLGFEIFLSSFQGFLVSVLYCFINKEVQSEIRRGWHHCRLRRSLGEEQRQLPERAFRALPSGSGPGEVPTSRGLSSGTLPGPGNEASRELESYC

Glucagon receptor = Glucagon receptor (Homo sapiens, UniProt P47871); assay: Agonist activity at human glucagon receptor expressed in HEK293 cells assessed as cAMP accumulation after 30 mins by HTRF assay; assay type: functional, cell-based
Glucagon receptor, sequence (P47871 whole entry): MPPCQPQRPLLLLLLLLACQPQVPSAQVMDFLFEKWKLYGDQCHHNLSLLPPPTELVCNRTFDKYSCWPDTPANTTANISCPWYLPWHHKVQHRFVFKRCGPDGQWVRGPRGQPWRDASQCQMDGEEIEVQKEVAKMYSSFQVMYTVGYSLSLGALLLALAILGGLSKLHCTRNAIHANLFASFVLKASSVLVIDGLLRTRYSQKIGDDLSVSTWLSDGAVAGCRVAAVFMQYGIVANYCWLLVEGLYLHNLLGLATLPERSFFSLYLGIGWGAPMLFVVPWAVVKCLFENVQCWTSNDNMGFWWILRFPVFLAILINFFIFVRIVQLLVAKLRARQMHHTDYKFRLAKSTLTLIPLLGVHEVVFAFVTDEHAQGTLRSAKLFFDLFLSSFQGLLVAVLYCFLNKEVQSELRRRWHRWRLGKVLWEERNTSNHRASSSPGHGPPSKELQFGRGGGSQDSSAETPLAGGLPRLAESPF

[2] = molecular target: T2, Glucagon-like peptide 1 receptor (Homo sapiens, UniProt P43220); assay: Agonist activity at human GLP1R expressed in HEK293 cells assessed as cAMP accumulation after 30 mins by HTRF assay; assay type: functional, cell-based
T2 sequence (P43220 whole entry): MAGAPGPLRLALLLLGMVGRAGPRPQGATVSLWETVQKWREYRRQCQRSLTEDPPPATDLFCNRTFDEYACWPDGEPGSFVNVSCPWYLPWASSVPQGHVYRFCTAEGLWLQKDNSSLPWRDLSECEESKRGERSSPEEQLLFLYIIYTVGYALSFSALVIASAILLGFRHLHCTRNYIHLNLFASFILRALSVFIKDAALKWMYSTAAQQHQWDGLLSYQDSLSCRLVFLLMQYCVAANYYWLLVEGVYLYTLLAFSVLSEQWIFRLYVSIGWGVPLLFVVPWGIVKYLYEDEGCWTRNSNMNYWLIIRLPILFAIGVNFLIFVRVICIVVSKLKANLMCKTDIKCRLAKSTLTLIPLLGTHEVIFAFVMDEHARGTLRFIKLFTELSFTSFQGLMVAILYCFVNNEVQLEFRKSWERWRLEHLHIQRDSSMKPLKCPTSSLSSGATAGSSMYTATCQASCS

Homo sapiens [3] = organism: Homo sapiens; assay: Selectivity ratio of EC50 for human GIP receptor expressed in HEK293 cells to EC50 for human GLP1R expressed in HEK293 cells; assay type: cell-based
Outline: (§1)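 HEK293 lines stably expressing human or monkey receptor were detached with accutase. Cells were resuspended at 400 000 cells/mL in HBSS/20 mM HEPES/0.1% BSA/2 mM IBMX and exposed to peptide for 30 min at room temperature. cAMP was read by HTRF (665/620 nm) after 1 h lysis.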

Homo sapiens [4] = organism: Homo sapiens; assay: Selectivity ratio of EC50 for human glucagon receptor expressed in HEK293 cells to EC50 for human GLP1R expressed in HEK293 cells; assay type: cell-based; outline: as §1
[5] = Agonist activity at monkey GIP receptor expressed in HEK293 cells assessed as cAMP accumulation after 30 mins by HTRF assay; assay type: cell-based, Macaca mulatta; outline: as §1
[6] = Agonist activity at monkey glucagon receptor expressed in HEK293 cells assessed as cAMP accumulation after 30 mins by HTRF assay; assay type: cell-based, Macaca mulatta; outline: as §1
[7] = molecular target: T2, Glucagon-like peptide 1 receptor; assay: Displacement of [125I]GLP-1 from human GLP1R expressed in HEK293 cell membranes after 180 mins by microbeta counting method
Outline: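 Membranes from HEK-293 cells expressing human GLP-1 receptor (1 μg protein/well) were coated on WGA SPA beads. […] The buffer was HEPES pH 7.4 with EDTA, NaCl, MgCl2, CaCl2, protease inhibitors and 0.1% BSA. Plates were read after a 180 min delay.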

Compound	EC50 [1]	EC50 (Glucagon receptor)	EC50 [2]	also measured
CCCCCCCCCCCCCCCCC(=O)N[C@@H](CCC(=O)N[C@@H](CCC(=O)NCCCC[C@H](NC(=O)[C@H](CCC(N)=O)NC(=O)[C@H](CCCCN)NC(=O)[C@H](CO)NC(=O)[C@H](CC(C)C)NC(=O)[C@H](CC(=O)O)NC(=O)[C@H](CO)NC(=O)[C@@H](NC(=O)[C@H](Cc1ccccc1)NC(=O)[C@@H](NC(=O)CNC(=O)[C@H](CCC(N)=O)NC(=O)C(C)(C)NC(=O)[C@@H](N)Cc1cnc[nH]1)[C@@H](C)O)[C@@H](C)O)C(=O)N[C@@H](CC(=O)O)C(=O)N[C@@H](CCC(=O)O)C(=O)N[C@@H](CCC(N)=O)C(=O)N[C@@H](CCCNC(=N)N)C(=O)N[C@@H](C)C(=O)N[C@@H](CCCCN)C(=O)N[C@@H](CC(C)C)C(=O)N[C@@H](Cc1ccccc1)C(=O)N[C@H](C(=O)N[C@@H](CCC(=O)O)C(=O)N[C@@H](Cc1c[nH]c2ccccc12)C(=O)N[C@@H](CC(C)C)C(=O)N[C@@H](CC(C)C)C(=O)N[C@@H](C)C(=O)NCC(=O)NCC(=O)N1CCC[C@H]1C(=O)N[C@@H](CO)C(=O)N[C@@H](CO)C(=O)NCC(=O)N[C@@H](C)C(=O)N1CCC[C@H]1C(=O)N1CCC[C@H]1C(=O)N1CCC[C@H]1C(=O)N[C@@H](CO)C(N)=O)[C@@H](C)CC)C(=O)O)C(=O)O	0.189 nM	0.0016 nM	0.0048 nM	
CCCCCCCCCCCCCCCCCCC(=O)N[C@@H](CCC(=O)NCCCC[C@H](NC(=O)[C@H](CCC(N)=O)NC(=O)[C@H](CCCCN)NC(=O)[C@H](CO)NC(=O)[C@H](CC(C)C)NC(=O)[C@H](CC(=O)O)NC(=O)[C@H](CO)NC(=O)[C@@H](NC(=O)[C@H](Cc1ccccc1)NC(=O)[C@@H](NC(=O)CNC(=O)[C@H](CCC(N)=O)NC(=O)C(C)(C)NC(=O)[C@@H](N)Cc1cnc[nH]1)[C@@H](C)O)[C@@H](C)O)C(=O)N[C@@H](CC(=O)O)C(=O)N[C@@H](CCC(=O)O)C(=O)N[C@@H](CCC(N)=O)C(=O)N[C@@H](CCCNC(=N)N)C(=O)N[C@@H](C)C(=O)N[C@@H](CCCCN)C(=O)N[C@@H](CC(C)C)C(=O)N[C@@H](Cc1ccccc1)C(=O)N[C@H](C(=O)N[C@@H](CCC(=O)O)C(=O)N[C@@H](Cc1c[nH]c2ccccc12)C(=O)N[C@@H](CC(C)C)C(=O)NC(C)(C)C(=O)N[C@@H](C)C(=O)NCC(=O)NCC(=O)N1CCC[C@H]1C(=O)N[C@@H](CO)C(=O)N[C@@H](CO)C(=O)NCC(=O)N[C@@H](C)C(=O)N1CCC[C@H]1C(=O)N1CCC[C@H]1C(=O)N1CCC[C@H]1C(=O)N[C@@H](CO)C(N)=O)[C@@H](C)CC)C(=O)O	0.102 nM	0.0067 nM	0.0014 nM	Ratio EC50 (Homo sapiens [3]): 73; Ratio EC50 (Homo sapiens [4]): 5
CCCCCCCCCCCCCCCCC(=O)N[C@@H](CCC(=O)NCCCC[C@H](NC(=O)[C@H](CCC(N)=O)NC(=O)[C@H](CCCCN)NC(=O)[C@H](CO)NC(=O)[C@H](CC(C)C)NC(=O)[C@H](CC(=O)O)NC(=O)[C@H](CO)NC(=O)[C@@H](NC(=O)[C@H](Cc1ccccc1)NC(=O)[C@@H](NC(=O)CNC(=O)[C@H](CCC(N)=O)NC(=O)[C@H](CO)NC(=O)[C@@H](N)Cc1cnc[nH]1)[C@@H](C)O)[C@@H](C)O)C(=O)N[C@@H](CC(=O)O)C(=O)N[C@@H](CO)C(=O)N[C@@H](CCCNC(=N)N)C(=O)N[C@@H](CCCNC(=N)N)C(=O)N[C@@H](C)C(=O)N[C@@H](CCC(N)=O)C(=O)N[C@@H](CC(=O)O)C(=O)N[C@@H](Cc1ccccc1)C(=O)N[C@H](C(=O)N[C@@H](CCC(=O)O)C(=O)N[C@@H](Cc1c[nH]c2ccccc12)C(=O)N[C@@H](CC(C)C)C(=O)N[C@@H](CCCCN)C(=O)N[C@@H](CC(N)=O)C(=O)NCC(=O)NCC(=O)N1CCC[C@H]1C(=O)N[C@@H](CO)C(=O)N[C@@H](CO)C(=O)NCC(=O)N[C@@H](C)C(=O)N1CCC[C@H]1C(=O)N1CCC[C@H]1C(=O)N1CCC[C@H]1C(=O)N[C@@H](CO)C(=O)O)[C@@H](C)CC)C(=O)O	1.21 nM	0.0007 nM	0.0039 nM	
CCCCCCCCCCCCCCCCC(=O)N[C@@H](CCC(=O)NCCCC[C@H](NC(=O)[C@H](CCC(N)=O)NC(=O)[C@H](CCCCN)NC(=O)[C@H](CO)NC(=O)[C@H](CC(C)C)NC(=O)[C@H](CC(=O)O)NC(=O)[C@H](CO)NC(=O)[C@@H](NC(=O)[C@H](Cc1ccccc1)NC(=O)[C@@H](NC(=O)CNC(=O)[C@H](CCC(N)=O)NC(=O)C(C)(C)NC(=O)[C@@H](N)Cc1cnc[nH]1)[C@@H](C)O)[C@@H](C)O)C(=O)N[C@@H](CC(=O)O)C(=O)N[C@@H](CCC(=O)O)C(=O)N[C@@H](CCC(N)=O)C(=O)N[C@@H](CCCNC(=N)N)C(=O)N[C@@H](C)C(=O)N[C@@H](CCCCN)C(=O)N[C@@H](CC(C)C)C(=O)N[C@@H](Cc1ccccc1)C(=O)N[C@H](C(=O)N[C@@H](CCC(=O)O)C(=O)N[C@@H](Cc1c[nH]c2ccccc12)C(=O)N[C@@H](CC(C)C)C(=O)NC(C)(C)C(=O)N[C@@H](C)C(=O)NCC(=O)NCC(=O)N1CCC[C@H]1C(=O)N[C@@H](CO)C(=O)N[C@@H](CO)C(=O)NCC(=O)N[C@@H](C)C(=O)N1CCC[C@H]1C(=O)N1CCC[C@H]1C(=O)N1CCC[C@H]1C(=O)N[C@@H](CO)C(N)=O)[C@@H](C)CC)C(=O)O	1.16 nM	0.0154 nM	0.0064 nM	Ratio EC50 (Homo sapiens [3]): 181
CC[C@H](C)[C@H](NC(=O)[C@H](Cc1ccccc1)NC(=O)[C@H](CCC(=O)O)NC(=O)[C@H](CCCCN)NC(=O)[C@H](C)NC(=O)[C@H](C)NC(=O)[C@H](CCC(N)=O)NC(=O)CNC(=O)[C@H](CCC(=O)O)NC(=O)[C@H](CC(C)C)NC(=O)[C@H](Cc1ccc(O)cc1)NC(=O)[C@H](CO)NC(=O)[C@H](CO)NC(=O)[C@@H](NC(=O)[C@H](CC(=O)O)NC(=O)[C@H](CO)NC(=O)[C@@H](NC(=O)[C@H](Cc1ccccc1)NC(=O)[C@@H](NC(=O)CNC(=O)[C@H](CCC(=O)O)NC(=O)[C@H](C)NC(=O)[C@@H](N)Cc1cnc[nH]1)[C@@H](C)O)[C@@H](C)O)C(C)C)C(=O)N[C@@H](C)C(=O)N[C@@H](Cc1c[nH]c2ccccc12)C(=O)N[C@@H](CC(C)C)C(=O)N[C@H](C(=O)N[C@@H](CCCCN)C(=O)NCC(=O)N[C@@H](CCCNC(=N)N)C(=O)O)C(C)C	> 100000 nM			EC50 ([5]; Macaca mulatta, HEK293, 0.5 h): > 100000 nM; EC50 ([6]; Macaca mulatta, HEK293, 0.5 h): > 100000 nM
GLUCAGON				EC50 ([5]; hek293): > 100000 nM; EC50 ([6]; hek293): 0.0015 nM
CC[C@H](C)[C@H](NC(=O)[C@H](Cc1ccccc1)NC(=O)[C@H](CC(C)C)NC(=O)[C@H](CCCCN)NC(=O)[C@H](C)NC(=O)[C@H](CCCNC(=N)N)NC(=O)[C@H](CCC(N)=O)NC(=O)[C@H](CCC(=O)O)NC(=O)[C@H](CC(=O)O)NC(=O)[C@H](CC(C)C)NC(=O)[C@H](CCC(N)=O)NC(=O)[C@H](CCCCN)NC(=O)[C@H](CO)NC(=O)[C@H](CC(C)C)NC(=O)[C@H](CC(=O)O)NC(=O)[C@H](CO)NC(=O)[C@@H](NC(=O)[C@H](Cc1ccccc1)NC(=O)[C@@H](NC(=O)CNC(=O)[C@H](CCC(N)=O)NC(=O)C(C)(C)NC(=O)[C@@H](N)Cc1cnc[nH]1)[C@@H](C)O)[C@@H](C)O)C(=O)N[C@@H](CCC(=O)O)C(=O)N[C@@H](Cc1c[nH]c2ccccc12)C(=O)N[C@@H](CC(C)C)C(=O)NC(C)(C)C(=O)N[C@@H](C)C(=O)NCC(=O)NCC(=O)N1CCC[C@H]1C(=O)N[C@@H](CO)C(=O)N[C@@H](CO)C(=O)NCC(=O)N[C@@H](C)C(=O)N1CCC[C@H]1C(=O)N1CCC[C@H]1C(=O)N1CCC[C@H]1C(=O)N[C@@H](CO)C(N)=O				IC50 [7]: 26 nM
